Assay results published in ChEMBL document CHEMBL4330106, “A new class of pentapeptide KISS1 receptor agonists with hypothalamic-pituitary-gonadal axis activation” (Bioorg Med Chem Lett, 2019).
Calls of active or inactive are those of the source. No cut-off for these calls is given here. Square brackets hold non-standard residues; d marks the D form. Peptide text beside a SMILES is read from it. * marks the point of attachment. Propanoyl(3-indol-3-yl) = O=C(CCc1c[nH]c2ccccc12)*; Propanoyl(3-(4-pyridyl)) = O=C(CCc1ccncc1)*; Arg(Me) = CNC(=N)NCCC[C@H](N)C(=O)O; Hydrocinnamoyl = O=C(CCc1ccccc1)*; d4Pal = N[C@H](Cc1ccncc1)C(=O)O; Hexanoyl = CCCCCC(=O)*; Bz = O=C(c1ccccc1)*; azaGly = NNC(=O)O

What was measured:
KiSS-1 receptor [1] = molecular target: KiSS-1 receptor (Homo sapiens, UniProt Q969F8); assay: Agonist activity at human KISS1R expressed in CHO cells assessed as increase in calcium mobilization measured at 2 secs interval for 2 mins by fluo-4 NW dye based FLIPR assay; type: functional, cell-based
In short: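 Ligand-induced Ca2+ rise in CHO cells expressing human KISS1R, read on a fluorometric imaging plate reader (FLIPR); agonist potency reported as EC50 (nM).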

[2] = Retention time of the compound by reverse-phase HPLC method; type: physicochemical
In short: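 RP-HPLC on C18 monolith column. Linear gradient of 0.1% TFA water / 0.1% TFA acetonitrile, A/B 95/5 to 35/65 over 10 min, 3.0 mL/min.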

Rattus norvegicus [3] = assay: Stimulation of plasma luteinizing hormone release in sc dosed Crl:CD(SD) rat administered as single bolus dose measured after 1 to 8 hrs; type: functional, organism-based
In short: (§1)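 Single subcutaneous bolus of 10, 100 or 1000 nmol/kg in 9-week-old male Crl:CD (SD) rats, n = 5, saline vehicle. Plasma LH measured 1, 2, 4 and 8 h post-dose. AUC0–8h (ng·h/mL) calculated per rat. One-tailed Williams' test versus vehicle; mean ± SD.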

[4] = Solubility of the compound in saline; type: physicochemical
KiSS-1 receptor [5] = molecular target: KiSS-1 receptor (Rattus norvegicus, UniProt Q924U1); assay: Agonist activity at rat KISS1R
[6] = Drug uptake in Crl:CD(SD) rat plasma administered via subcutaneous osmotic pumps every 1 hr after 6 days by LC/MS analysis; type: ADME, cell-free; details: sc, 144 h
In short: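 9-week-old male Crl:CD (SD) rats (five per group) implanted subcutaneously with osmotic pumps of 5, 10 or 20 mM aqueous peptide, delivering 5, 10, 20 nmol/h for 6 days. Steady-state plasma measured by LC/MS after protein precipitation with organic solvent; mean ± SD.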

Rattus norvegicus [7] = assay: Suppression of plasma testosterone level in Crl:CD(SD) rat at 5 to 20 nmol/hr administered via subcutaneous osmotic pumps measured after 6 days by radioimmunoassay; type: ADME, organism-based; details: in vivo, sc, 144 h
In short: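 Five 9-week-old male Crl:CD (SD) rats per group received continuous subcutaneous infusion by osmotic pump for 6 days: leuprolide 2 nmol/h, or test peptide 5, 10, 20 nmol/h from 5–20 mM aqueous solution. Plasma testosterone measured by radioimmunoassay. Distilled-water control; Dunnett's test; mean ± SD.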

Rattus norvegicus [8] = assay: Increase in plasma luteinizing hormone AUC (0 to 8 hrs) in Crl:CD(SD) rat at 100 nmol/kg, sc administered as single bolus dose; type: functional, organism-based; in short: as §1
[9] = Solubility of the compound in water; type: physicochemical
[10] = Stability in Sprague-Dawley rat serum assessed as parent compound remaining at 10 ug/ml measured after 5 mins by LC-MS/MS analysis; type: ADME, cell-free; details: read-out: Stability
In short: (§2)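 10 µL of 10 μg/mL aqueous peptide stock added to 990 μL pre-warmed SD rat serum (final 0.1 μg/mL), 37 °C. Aliquots taken at 0, 5, 15, 30, 60, 120 min. Quenched with formic acid/methanol and acetonitrile, centrifuged, internal standard added, quantified by LC/MS/MS. Result is percent remaining; n = 2.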

[11] = Stability in Sprague-Dawley rat serum assessed as parent compound remaining at 10 ug/ml measured after 15 mins by LC-MS/MS analysis; type: ADME, cell-free; details: read-out: Stability; in short: as §2
[12] = Stability in Sprague-Dawley rat serum assessed as parent compound remaining at 10 ug/ml measured immediately by LC-MS/MS analysis; type: ADME, cell-free; details: read-out: Stability; in short: as §2
[13] = Stability in Sprague-Dawley rat serum assessed as parent compound remaining at 10 ug/ml measured after 60 mins by LC-MS/MS analysis; type: ADME, cell-free; details: read-out: Stability; in short: as §2
[14] = Stability in Sprague-Dawley rat serum assessed as parent compound remaining at 10 ug/ml measured after 30 mins by LC-MS/MS analysis; type: ADME, cell-free; details: read-out: Stability; in short: as §2
[15] = Stability in Sprague-Dawley rat serum assessed as parent compound remaining at 10 ug/ml measured after 120 mins by LC-MS/MS analysis; type: ADME, cell-free; details: read-out: Stability; in short: as §2

Chain of KiSS-1 receptor (Homo sapiens, UniProt Q969F8) (Q969F8 whole entry): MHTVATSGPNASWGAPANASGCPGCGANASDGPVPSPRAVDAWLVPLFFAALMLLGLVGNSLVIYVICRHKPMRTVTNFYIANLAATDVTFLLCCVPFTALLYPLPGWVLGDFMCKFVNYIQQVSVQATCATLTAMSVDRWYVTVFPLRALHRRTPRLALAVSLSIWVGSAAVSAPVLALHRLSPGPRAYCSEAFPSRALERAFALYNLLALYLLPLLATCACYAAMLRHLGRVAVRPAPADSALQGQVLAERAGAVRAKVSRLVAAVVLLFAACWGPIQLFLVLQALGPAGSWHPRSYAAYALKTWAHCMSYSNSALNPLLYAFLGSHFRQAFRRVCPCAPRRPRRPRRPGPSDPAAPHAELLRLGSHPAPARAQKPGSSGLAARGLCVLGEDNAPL
Chain of KiSS-1 receptor (Rattus norvegicus, UniProt Q924U1) (Q924U1 whole entry): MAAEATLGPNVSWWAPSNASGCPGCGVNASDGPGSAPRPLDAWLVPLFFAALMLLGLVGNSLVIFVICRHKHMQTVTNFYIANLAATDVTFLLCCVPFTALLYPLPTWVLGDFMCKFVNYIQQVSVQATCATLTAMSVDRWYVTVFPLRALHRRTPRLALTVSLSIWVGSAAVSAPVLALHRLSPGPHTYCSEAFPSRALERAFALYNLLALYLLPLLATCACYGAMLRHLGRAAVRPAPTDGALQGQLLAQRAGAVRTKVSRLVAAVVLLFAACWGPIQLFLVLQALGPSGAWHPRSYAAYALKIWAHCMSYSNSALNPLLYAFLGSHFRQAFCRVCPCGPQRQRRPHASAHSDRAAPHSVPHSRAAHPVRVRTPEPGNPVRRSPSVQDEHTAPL

SMILES | EC50 (KiSS-1 receptor [1]) [pM] | Retention_time [2] [min] | further results
CNC(=N)NCCC[C@H](NC(=O)[C@H](CC(C)C)NC(=O)NNC(=O)[C@@H](N)Cc1ccccc1)C(=O)N[C@@H](Cc1ccccc1)C(N)=O (H-F[azaGly]L[Arg(Me)]F-NH2) | 130000 | 4.29 | 
CCC(=O)N[C@@H](Cc1ccccc1)C(=O)NNC(=O)N[C@@H](CC(C)C)C(=O)N[C@@H](CCCNC(=N)NC)C(=O)N[C@@H](Cc1c[nH]c2ccccc12)C(N)=O | 130 | 5.52 | 
CNC(=N)NCCC[C@H](NC(=O)[C@H](CC(C)C)NC(=O)NNC(=O)[C@H](Cc1ccccc1)NC(=O)c1ccccn1)C(=O)N[C@@H](Cc1c[nH]c2ccccc12)C(N)=O | 37 | 6.02 | 
CNC(=N)NCCC[C@H](NC(=O)[C@H](CC(C)C)NC(=O)NNC(=O)[C@H](Cc1ccccc1)NC(=O)c1ccncc1)C(=O)N[C@@H](Cc1c[nH]c2ccccc12)C(N)=O | 68 | 4.48 | Activity (Rattus norvegicus [3]): Dose-dependent effect; solubility [4]: > 1000 µg/mL; EC50 (KiSS-1 receptor [5]): 1200 pM; Drug uptake [6]: Dose-dependent effect; Activity (Rattus norvegicus [7]): Non-Toxic; Activity (Rattus norvegicus [8]): Active; solubility [9]: > 20000 µg/mL
CNC(=N)NCCC[C@H](NC(=O)[C@H](CC(C)C)NC(=O)NNC(=O)[C@H](Cc1ccccc1)NC(=O)[C@H](CO)NC(=O)[C@H](CC(N)=O)NC(=O)[C@@H](N)Cc1c[nH]c2ccccc12)C(=O)N[C@@H](Cc1ccccc1)C(N)=O (H-WNSF[azaGly]L[Arg(Me)]F-NH2) | 7700 | 5.03 | 
CNC(=N)NCCC[C@H](NC(=O)[C@H](CC(C)C)NC(=O)NNC(=O)[C@H](Cc1ccccc1)NC(=O)Cc1ccccc1)C(=O)N[C@@H](Cc1c[nH]c2ccccc12)C(N)=O | 270 | 6.49 | 
CNC(=N)NCCC[C@H](NC(=O)[C@H](CC(C)C)NC(=O)NNC(=O)[C@H](Cc1ccccc1)NC(=O)[C@H](CO)NC(=O)[C@H](CC(N)=O)NC(=O)[C@H](Cc1c[nH]c2ccccc12)NC(=O)[C@H](N)Cc1ccc(O)cc1)C(=O)N[C@@H](Cc1ccccc1)C(N)=O (H-[dY]WNSF[azaGly]L[Arg(Me)]F-NH2) | 57 | 5.54 | 
CNC(=N)NCCC[C@H](NC(=O)[C@H](CC(C)C)NC(=O)NNC(=O)[C@H](Cc1ccccc1)NC(=O)[C@H](CO)NC(=O)[C@H](CC(N)=O)NC(=O)[C@H](Cc1c[nH]c2ccccc12)NC(C)=O)C(=O)N[C@@H](Cc1ccccc1)C(N)=O (Ac-WNSF[azaGly]L[Arg(Me)]F-NH2) | 2100 | 5.76 | 
CNC(=N)NCCC[C@H](NC(=O)[C@H](CC(C)C)NC(=O)NNC(=O)[C@H](Cc1ccccc1)NC(=O)c1ccccc1)C(=O)N[C@@H](Cc1ccccc1)C(N)=O (Bz-F[azaGly]L[Arg(Me)]F-NH2) | 600 | 6.21 | 
CNC(=N)NCCC[C@H](NC(=O)[C@H](CC(C)C)NC(=O)NNC(=O)[C@H](Cc1ccccc1)NC(=O)[C@H](CO)NC(=O)[C@H](CC(N)=O)NC(=O)CCc1c[nH]c2ccccc12)C(=O)N[C@@H](Cc1ccccc1)C(N)=O ({Propanoyl(3-indol-3-yl)}-NSF[azaGly]L[Arg(Me)]F-NH2) | 130 | 5.95 | 
CNC(=N)NCCC[C@H](NC(=O)[C@H](CC(C)C)NC(=O)NNC(=O)[C@H](Cc1ccccc1)NC(=O)c1ccoc1)C(=O)N[C@@H](Cc1c[nH]c2ccccc12)C(N)=O | 110 | 5.88 | 
CNC(=N)NCCC[C@H](NC(=O)[C@H](CC(C)C)NC(=O)NNC(=O)[C@H](Cc1ccccc1)NC(=O)c1ccccc1)C(=O)N[C@@H](Cc1c[nH]c2ccccc12)C(N)=O | 24 | 6.29 | solubility [4]: < 100 µg/mL; remaining at 5 min, 10 ug/ml [10]: 98%; remaining at 0.25 h, 10 ug/ml [11]: 97%; remaining at 0 min, 10 ug/ml [12]: 100%; remaining at 1 h, 10 ug/ml [13]: 95%; remaining at 0.5 h, 10 ug/ml [14]: 99%; remaining at 2 h, 10 ug/ml [15]: 91%; solubility [9]: < 10000 µg/mL
CNC(=N)NCCC[C@H](NC(=O)[C@H](CC(C)C)NC(=O)NNC(=O)[C@H](Cc1ccccc1)NC(=O)c1c[nH]cn1)C(=O)N[C@@H](Cc1c[nH]c2ccccc12)C(N)=O | 240 | 4.47 | 
CNC(=N)NCCC[C@H](NC(=O)[C@H](CC(C)C)NC(=O)NNC(=O)[C@H](Cc1ccccc1)NC(=O)[C@H](CO)NC(=O)[C@H](CC(N)=O)NC(=O)[C@@H](Cc1ccncc1)NC(=O)[C@H](N)Cc1ccc(O)cc1)C(=O)N[C@@H](Cc1ccccc1)C(N)=O [KISS1-305] (H-[dY][d4Pal]NSF[azaGly]L[Arg(Me)]F-NH2) | 270 |  | EC50 (KiSS-1 receptor [5]): 170 pM; remaining at 5 min, 10 ug/ml [10]: 98%; remaining at 0.25 h, 10 ug/ml [11]: 97%; remaining at 0 min, 10 ug/ml [12]: 100%; remaining at 1 h, 10 ug/ml [13]: 89%; remaining at 0.5 h, 10 ug/ml [14]: 95%; remaining at 2 h, 10 ug/ml [15]: 70%
CNC(=N)NCCC[C@H](NC(=O)[C@H](CC(C)C)NC(=O)NNC(=O)[C@H](Cc1ccccc1)NC(=O)c1ccc[nH]1)C(=O)N[C@@H](Cc1c[nH]c2ccccc12)C(N)=O | 230 | 5.91 | 
CNC(=N)NCCC[C@H](NC(=O)[C@H](CC(C)C)NC(=O)NNC(=O)[C@H](Cc1ccccc1)NC(=O)[C@H](CO)NC(=O)CCc1c[nH]c2ccccc12)C(=O)N[C@@H](Cc1ccccc1)C(N)=O ({Propanoyl(3-indol-3-yl)}-SF[azaGly]L[Arg(Me)]F-NH2) | 8200 | 6.17 | 
CNC(=N)NCCC[C@H](NC(=O)[C@H](CC(C)C)NC(=O)NNC(=O)[C@H](Cc1ccccc1)NC(=O)[C@H](CO)NC(=O)[C@H](CC(N)=O)NC(=O)CCc1ccncc1)C(=O)N[C@@H](Cc1ccccc1)C(N)=O ({Propanoyl(3-(4-pyridyl))}-NSF[azaGly]L[Arg(Me)]F-NH2) | 1500 | 4.51 | 
CCCCCC(=O)N[C@@H](Cc1ccccc1)C(=O)NNC(=O)N[C@@H](CC(C)C)C(=O)N[C@@H](CCCNC(=N)NC)C(=O)N[C@@H](Cc1ccccc1)C(N)=O (Hexanoyl-F[azaGly]L[Arg(Me)]F-NH2) | 1400 | 6.66 | 
CNC(=N)NCCC[C@H](NC(=O)[C@H](CC(C)C)NC(=O)NNC(=O)[C@H](Cc1ccccc1)NC(=O)C(C)C)C(=O)N[C@@H](Cc1c[nH]c2ccccc12)C(N)=O | 58 | 5.88 | 
CNC(=N)NCCC[C@H](NC(=O)[C@H](CC(C)C)NC(=O)NNC(=O)[C@H](Cc1ccccc1)NC(C)=O)C(=O)N[C@@H](Cc1ccccc1)C(N)=O (Ac-F[azaGly]L[Arg(Me)]F-NH2) | 330 | 5.02 | 
CNC(=N)NCCC[C@H](NC(=O)[C@H](CC(C)C)NC(=O)NNC(=O)[C@H](Cc1ccccc1)NC(=O)CCc1c[nH]c2ccccc12)C(=O)N[C@@H](Cc1ccccc1)C(N)=O ({Propanoyl(3-indol-3-yl)}-F[azaGly]L[Arg(Me)]F-NH2) | 620 | 6.58 | 
CNC(=N)NCCC[C@H](NC(=O)[C@H](CC(C)C)NC(=O)NNC(=O)[C@H](Cc1ccccc1)NC(=O)C1CCCCC1)C(=O)N[C@@H](Cc1c[nH]c2ccccc12)C(N)=O | 120 | 6.7 | 
CNC(=N)NCCC[C@H](NC(=O)[C@H](CC(C)C)NC(=O)NNC(=O)[C@H](Cc1ccccc1)NC(=O)C1CC1)C(=O)N[C@@H](Cc1c[nH]c2ccccc12)C(N)=O | 28 | 5.7 | 
CNC(=N)NCCC[C@H](NC(=O)[C@H](CC(C)C)NC(=O)NNC(=O)[C@H](Cc1ccccc1)NC(=O)[C@H](CO)NC(=O)[C@H](CC(N)=O)NC(=O)CCc1ccccc1)C(=O)N[C@@H](Cc1ccccc1)C(N)=O (Hydrocinnamoyl-NSF[azaGly]L[Arg(Me)]F-NH2) | 170 | 5.9 | 
CNC(=N)NCCC[C@H](NC(=O)[C@H](CC(C)C)NC(=O)NNC(=O)[C@H](Cc1ccccc1)NC(=O)CCc1c[nH]c2ccccc12)C(=O)N[C@@H](Cc1c[nH]c2ccccc12)C(N)=O | 22 | 6.67 | 
CNC(=N)NCCC[C@H](NC(=O)[C@H](CC(C)C)NC(=O)NNC(=O)[C@H](Cc1ccccc1)NC(=O)c1cccnc1)C(=O)N[C@@H](Cc1c[nH]c2ccccc12)C(N)=O | 160 | 4.69 | 
